# Measured values published in ChEMBL document CHEMBL5303300, “EUbOPEN Chemogenomics Library - Multiplex” (2023).
# Several values for one entry are separate records, joined by “and”; a condition that tells them apart may be missing. Equal entries are not always repeated.
# Test system: Fibroblast
# Assay: Multiplex assay against human fibroblast
# Type: toxicity, cell-based
# Details: number of replicates 2
# Procedure, shortened: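 Four dyes were applied at seeding to live cells: Hoechst33342, BioTracker Green Microtubule Cytoskeleton Dye, MitoTracker Red and Annexin V Alexa Fluor 680. Imaging after compound addition used a CQ1 microscope at 37°C and 5% CO2. CellPathfinder machine-learning gating then sorted cells into Hoechst high-intensity objects or normal cells, normal cells into healthy, pyknosed or fragmented nuclei, and pyknosed cells into mitotic or apoptotic, with tubulin, mitochondrial-mass and membrane-permeability phenotypes given as per cents of healthy-nucleus cells.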
# [1] = 12 h, 1 µM, compound concentration 1 uM
# [2] = 12 h, 10 µM, compound concentration 10 uM
# [3] = 24 h, 1 µM, compound concentration 1 uM
# [4] = 24 h, 10 µM, compound concentration 10 uM
# [5] = 48 h, 1 µM, compound concentration 1 uM
# [6] = 48 h, 10 µM, compound concentration 10 uM
structure (smiles),measurement,setting,value
COCCN1CCN(CCn2ccc(Nc3ncc4c(n3)-c3c(nn(C)c3-c3ccccc3)C[C@H]4C)n2)CC1,Population Apoptotic (%),[1],48% and 20%
same,Population Fragmented Nuclei (%),[1],9% and 8%
same,Population Healthy Nuclei (%),[1],73% and 72%
same,Population Hoechst High Intensity Objects (%),[1],0%
same,Population Membrane Permeable-Phenotype (%),[1],4% and 8%
same,Population Mitochondria Different-Phenotype (%),[1],0% and 1%
same,Population Mitotic Cells (%),[1],51% and 79%
same,Population Normal (%),[1],100%
same,Population Pyknosed Nuclei (%),[1],16% and 19%
same,Population Tubulin-Different-Phenotype (%),[1],16% and 12%
same,Total Cell Count,[1],202 and 275
same,Population Apoptotic (%),[2],32% and 46%
same,Population Fragmented Nuclei (%),[2],13% and 20%
same,Population Healthy Nuclei (%),[2],57% and 61%
same,Population Hoechst High Intensity Objects (%),[2],0%
same,Population Membrane Permeable-Phenotype (%),[2],12% and 5%
same,Population Mitochondria Different-Phenotype (%),[2],2%
same,Population Mitotic Cells (%),[2],67% and 53%
same,Population Normal (%),[2],99%
same,Population Pyknosed Nuclei (%),[2],29% and 18%
same,Population Tubulin-Different-Phenotype (%),[2],58% and 32%
same,Total Cell Count,[2],222 and 175
same,Population Apoptotic (%),[3],51% and 44%
same,Population Fragmented Nuclei (%),[3],10% and 11%
same,Population Healthy Nuclei (%),[3],72% and 69%
same,Population Hoechst High Intensity Objects (%),[3],0%
same,Population Membrane Permeable-Phenotype (%),[3],5% and 4%
same,Population Mitochondria Different-Phenotype (%),[3],0%
same,Population Mitotic Cells (%),[3],48% and 55%
same,Population Normal (%),[3],99%
same,Population Pyknosed Nuclei (%),[3],16% and 19%
same,Population Tubulin-Different-Phenotype (%),[3],14% and 10%
same,Total Cell Count,[3],188 and 271
same,Population Apoptotic (%),[4],57% and 51%
same,Population Fragmented Nuclei (%),[4],13% and 16%
same,Population Healthy Nuclei (%),[4],59% and 64%
same,Population Hoechst High Intensity Objects (%),[4],1% and 0%
same,Population Membrane Permeable-Phenotype (%),[4],7% and 3%
same,Population Mitochondria Different-Phenotype (%),[4],4% and 5%
same,Population Mitotic Cells (%),[4],42% and 48%
same,Population Normal (%),[4],98% and 100%
same,Population Pyknosed Nuclei (%),[4],27% and 19%
same,Population Tubulin-Different-Phenotype (%),[4],53% and 29%
same,Total Cell Count,[4],201 and 173
same,Population Apoptotic (%),[5],52% and 60%
same,Population Fragmented Nuclei (%),[5],10% and 12%
same,Population Healthy Nuclei (%),[5],74% and 72%
same,Population Hoechst High Intensity Objects (%),[5],0%
same,Population Membrane Permeable-Phenotype (%),[5],6% and 4%
same,Population Mitochondria Different-Phenotype (%),[5],0%
same,Population Mitotic Cells (%),[5],48% and 39%
same,Population Normal (%),[5],100% and 99%
same,Population Pyknosed Nuclei (%),[5],14% and 15%
same,Population Tubulin-Different-Phenotype (%),[5],12% and 6%
same,Total Cell Count,[5],171 and 271
same,Population Apoptotic (%),[6],63% and 46%
same,Population Fragmented Nuclei (%),[6],16% and 15%
same,Population Healthy Nuclei (%),[6],65% and 66%
same,Population Hoechst High Intensity Objects (%),[6],0%
same,Population Membrane Permeable-Phenotype (%),[6],8% and 6%
same,Population Mitochondria Different-Phenotype (%),[6],3% and 8%
same,Population Mitotic Cells (%),[6],36% and 53%
same,Population Normal (%),[6],99%
same,Population Pyknosed Nuclei (%),[6],18% and 17%
same,Population Tubulin-Different-Phenotype (%),[6],43% and 17%
same,Total Cell Count,[6],201 and 161
CCn1ccc(Nc2ncc3c(n2)-c2c(nn(C)c2-c2ccc(-c4cnn(C)c4)cc2Cl)CC3)n1,Population Apoptotic (%),[1],36% and 33%
same,Population Fragmented Nuclei (%),[1],11% and 9%
same,Population Healthy Nuclei (%),[1],71% and 65%
same,Population Hoechst High Intensity Objects (%),[1],0%
same,Population Membrane Permeable-Phenotype (%),[1],8% and 7%
same,Population Mitochondria Different-Phenotype (%),[1],1% and 2%
same,Population Mitotic Cells (%),[1],63% and 66%
same,Population Normal (%),[1],99%
same,Population Pyknosed Nuclei (%),[1],17% and 25%
same,Population Tubulin-Different-Phenotype (%),[1],14% and 18%
same,Total Cell Count,[1],258 and 213
same,Population Apoptotic (%),[2],51% and 48%
same,Population Fragmented Nuclei (%),[2],11%
same,Population Healthy Nuclei (%),[2],75% and 69%
same,Population Hoechst High Intensity Objects (%),[2],0%
same,Population Membrane Permeable-Phenotype (%),[2],5% and 6%
same,Population Mitochondria Different-Phenotype (%),[2],2% and 1%
same,Population Mitotic Cells (%),[2],48% and 51%
same,Population Normal (%),[2],100%
same,Population Pyknosed Nuclei (%),[2],13% and 19%
same,Population Tubulin-Different-Phenotype (%),[2],56% and 41%
same,Total Cell Count,[2],204 and 191
same,Population Apoptotic (%),[3],40% and 49%
same,Population Fragmented Nuclei (%),[3],10% and 7%
same,Population Healthy Nuclei (%),[3],75% and 66%
same,Population Hoechst High Intensity Objects (%),[3],0%
same,Population Membrane Permeable-Phenotype (%),[3],2% and 6%
same,Population Mitochondria Different-Phenotype (%),[3],0% and 1%
same,Population Mitotic Cells (%),[3],59% and 50%
same,Population Normal (%),[3],100% and 99%
same,Population Pyknosed Nuclei (%),[3],13% and 25%
same,Population Tubulin-Different-Phenotype (%),[3],7% and 8%
same,Total Cell Count,[3],239 and 234
same,Population Apoptotic (%),[4],60% and 55%
same,Population Fragmented Nuclei (%),[4],8% and 6%
same,Population Healthy Nuclei (%),[4],78% and 77%
same,Population Hoechst High Intensity Objects (%),[4],0%
same,Population Membrane Permeable-Phenotype (%),[4],1% and 4%
same,Population Mitochondria Different-Phenotype (%),[4],1% and 2%
same,Population Mitotic Cells (%),[4],40% and 44%
same,Population Normal (%),[4],100% and 99%
same,Population Pyknosed Nuclei (%),[4],12% and 15%
same,Population Tubulin-Different-Phenotype (%),[4],62% and 39%
same,Total Cell Count,[4],202 and 187
same,Population Apoptotic (%),[5],71% and 69%
same,Population Fragmented Nuclei (%),[5],13% and 12%
same,Population Healthy Nuclei (%),[5],75% and 67%
same,Population Hoechst High Intensity Objects (%),[5],0%
same,Population Membrane Permeable-Phenotype (%),[5],2% and 3%
same,Population Mitochondria Different-Phenotype (%),[5],0%
same,Population Mitotic Cells (%),[5],28% and 30%
same,Population Normal (%),[5],99% and 100%
same,Population Pyknosed Nuclei (%),[5],11% and 19%
same,Population Tubulin-Different-Phenotype (%),[5],6% and 7%
same,Total Cell Count,[5],252 and 233
same,Population Apoptotic (%),[6],84% and 82%
same,Population Fragmented Nuclei (%),[6],14% and 8%
same,Population Healthy Nuclei (%),[6],68% and 75%
same,Population Hoechst High Intensity Objects (%),[6],0%
same,Population Membrane Permeable-Phenotype (%),[6],2% and 3%
same,Population Mitochondria Different-Phenotype (%),[6],4% and 3%
same,Population Mitotic Cells (%),[6],15% and 17%
same,Population Normal (%),[6],100%
same,Population Pyknosed Nuclei (%),[6],16%
same,Population Tubulin-Different-Phenotype (%),[6],56% and 38%
same,Total Cell Count,[6],195 and 170
